Assay results from different studies.
Each line is one published result; the experiments were not run side by side.
Target: Ribosomal protein S6 kinase beta-1 (RPS6KB1, Homo sapiens, UniProt P23443)

SMILES	assay	conditions	endpoint	result
CC(C)(C)c1cc(C=C(C#N)C#N)cc(Br)c1O	enzyme activity, inhibitor	0.5 µM	remaining activity	91.3%
C#Cc1n[nH]c2c(-c3cn([C@@H](C)c4ccccn4)c(=O)[nH]c3=O)cc(F)cc12	enzyme activity, inhibitor	0.1 µM	inhibition	10.2%
O=c1[nH]c2ccccc2n1C1CCN(Cc2ccc(-c3[nH]c4cc5ncnc5cc4nc3-c3ccccc3)cc2)CC1	cell-free assay	0.5 µM	remaining signal	101%
Cc1nn(C)cc1-c1nc2c(N3CCN(Cc4ccc(Cl)cc4)CC3)c(Cl)cnc2[nH]1	binding, competition with immobilised ligand	1 µM	remaining binding	92%
COc1cc(Nc2ncc(F)c(Nc3ccc4c(n3)NC(=O)C(C)(C)O4)n2)cc(OC)c1OC	binding	10 µM	inhibition	81%
C#Cc1n[nH]c2c(-c3cn([C@@H](C)c4ccccc4)c(=O)[nH]c3=O)cc(F)cc12	enzyme activity, inhibitor	0.1 µM	inhibition	18.6%
Cn1cc(-c2cccc(N3CCc4c(sc5c4CC(C)(C)C5)C3=O)c2CO)cc(Nc2ccncn2)c1=O	enzyme activity, inhibitor	1 µM	inhibition	5%
Nc1ncc(-c2nc(N3CCOCC3)nc(N3CCOCC3)n2)c(C(F)F)n1	binding, competition with immobilised ligand	10 µM	remaining binding	76%
Cn1cncc1[C@@](O)(COc1ccc(C#N)cc1-c1ccc(OC(F)(F)F)cc1)c1ccc(C#N)cc1	cell-free assay, competition with immobilised ligand	1 µM	remaining binding	94%
Cn1cc(-c2cc(F)cc(N3CCn4c(cc5c4CCCC5)C3=O)c2CO)cc(Nc2ccc(N3CCN(C4COC4)CC3)cn2)c1=O	enzyme activity, inhibitor	0.1 µM	inhibition	10%
N#CC1(c2ccccn2)CCN(Cc2cc(C(=O)O)c(=O)n3ccccc23)CC1	cell-free assay, competition with immobilised ligand	1 µM	remaining binding	96%
COc1ncccc1-c1cnn2ccc(N3CCN(C(=O)OC(C)C)CC3)nc12	binding, competition with immobilised ligand	1 µM	remaining binding	100%
